Test results from ChEMBL document CHEMBL4715796, “Discovery of Chromane Containing Hepatitis C Virus (HCV) NS5A Inhibitors with Improved Potency against Resistance-Associated Variants” (J Med Chem, 2016).

What was measured:
[1] = Cmax in male Wistar Han rat at 300 mg/kg, po administered as single dose post overnight fasting measured upto 24 hrs by LC-MS/MS analysis; type: ADME, organism-based; parameters: route oral, dose 300 mg/kg, time <=24; conditions: in vivo
Summary of the method: (§1)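 Male Wistar Han rats were given single oral rising doses of 10, 100 or 300 mpk. AUC, Cmax, Tmax and MRT were derived from plasma exposure.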

[2] = MRT in male Wistar Han rat at 100 mg/kg, po administered as single dose post overnight fasting measured upto 24 hrs by LC-MS/MS analysis; type: ADME, organism-based; conditions: in vivo; summary of the method: as §1
[3] = AUC in male Wistar Han rat at 100 mg/kg, po administered as single dose post overnight fasting measured upto 24 hrs by LC-MS/MS analysis; type: ADME, organism-based; parameters: route oral, dose 100 mg/kg, time <=24; conditions: in vivo; summary of the method: as §1
[4] = Oral bioavailability in Beagle dog at 5 mg/kg post overnight fasting measured upto 24 hrs by LC-MS/MS analysis; type: ADME, organism-based, Canis lupus familiaris; conditions: in vivo
Summary of the method: (§2)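 Overnight-fasted male Wistar Han rats or Beagle dogs, two animals per group, 24 h study. IV in 60% PEG200 (rat 2 mg/kg, dog 1 mg/kg). PO in 10% Tween (rat 10 mg/kg, dog 5 mg/kg). Blood sampled up to 24 h, plasma separated by centrifugation, and drug measured by LC/MS. MRT reported for the IV route.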

[5] = MRT in male Wistar Han rat at 300 mg/kg, po administered as single dose post overnight fasting measured upto 24 hrs by LC-MS/MS analysis; type: ADME, organism-based; conditions: in vivo; summary of the method: as §1
[6] = Tmax in male Wistar Han rat at 100 mg/kg, po administered as single dose post overnight fasting measured upto 24 hrs by LC-MS/MS analysis; type: ADME, organism-based; conditions: in vivo; summary of the method: as §1
[7] = Mean residence time in Beagle dog at 1 mg/kg, iv administered post overnight fasting measured upto 24 hrs by LC-MS/MS analysis; conditions: in vivo
[8] = Tmax in male Wistar Han rat at 10 mg/kg, po administered as single dose post overnight fasting measured upto 24 hrs by LC-MS/MS analysis; type: ADME, organism-based; conditions: in vivo; summary of the method: as §1
[9] = AUC in male Wistar Han rat at 10 mg/kg, po administered as single dose post overnight fasting measured upto 24 hrs by LC-MS/MS analysis; type: ADME, organism-based; parameters: route oral, dose 10 mg/kg, time <=24; conditions: in vivo; summary of the method: as §1
[10] = Cmax in Beagle dog at 5 mg/kg, po administered post overnight fasting measured upto 24 hrs by LC-MS/MS analysis; type: ADME, organism-based, Canis lupus familiaris; parameters: route oral, dose 5 mg/kg, time <=24; conditions: in vivo; summary of the method: as §2
[11] = AUC in male Wistar Han rat at 300 mg/kg, po administered as single dose post overnight fasting measured upto 24 hrs by LC-MS/MS analysis; type: ADME, organism-based; parameters: route oral, dose 300 mg/kg, time <=24; conditions: in vivo; summary of the method: as §1
[12] = Clearance in Beagle dog at 1 mg/kg, iv administered post overnight fasting measured upto 24 hrs by LC-MS/MS analysis; type: ADME, organism-based, Canis lupus familiaris; conditions: in vivo; summary of the method: as §2
[13] = Cmax in male Wistar Han rat at 100 mg/kg, po administered as single dose post overnight fasting measured upto 24 hrs by LC-MS/MS analysis; type: ADME, organism-based; parameters: route oral, dose 100 mg/kg, time <=24; conditions: in vivo; summary of the method: as §1
[14] = AUC in Beagle dog at 5 mg/kg, po administered post overnight fasting measured upto 24 hrs by LC-MS/MS analysis; type: ADME, organism-based, Canis lupus familiaris; parameters: route oral, dose 5 mg/kg, time <=24; conditions: in vivo; summary of the method: as §2
[15] = Drug concentration in Beagle dog at 5 mg/kg, po measured after 24 hrs by LC/MS analysis; type: ADME, organism-based, Canis lupus familiaris; conditions: in vivo, read-out: Drug uptake; summary of the method: as §2
[16] = Tmax in male Wistar Han rat at 300 mg/kg, po administered as single dose post overnight fasting measured upto 24 hrs by LC-MS/MS analysis; type: ADME, organism-based; conditions: in vivo; summary of the method: as §1
[17] = Cmax in male Wistar Han rat at 10 mg/kg, po administered as single dose post overnight fasting measured upto 24 hrs by LC-MS/MS analysis; type: ADME, organism-based; parameters: route oral, dose 10 mg/kg, time <=24; conditions: in vivo; summary of the method: as §1
[18] = MRT in male Wistar Han rat at 10 mg/kg, po administered as single dose post overnight fasting measured upto 24 hrs by LC-MS/MS analysis; type: ADME, organism-based; conditions: in vivo; summary of the method: as §1

Question: What does the source list for COC(=O)N[C@H](C(=O)N1CCC[C@H]1c1ncc(-c2cc(F)c3c(c2)OC(c2ccc4c(c2)OCCC4)n2c-3cc3cc(-c4cnc([C@@H]5CCCN5C(=O)[C@@H](NC(=O)OC)C(C)C)[nH]4)ccc32)[nH]1)C(C)C.Cl.Cl (stereo partly drawn)?
Answer: Cmax [1]: 400 nM; MRT [2]: 13 h; AUC at 24 h [3]: 5.9 µM·h; bioavailability [4]: 16%; MRT [5]: 11 h; Tmax [6]: 5 h; MRT [7]: 11.4 h; Tmax [8]: 5 h; AUC at 24 h [9]: 0.42 µM·h; Cmax [10]: 1220 nM; AUC at 24 h [11]: 4.9 µM·h; clearance [12]: 2 mL/min/kg; Cmax [13]: 350 nM; AUC at 24 h [14]: 6.92 µM·h; concentration at 24 h [15]: 51 nM; Tmax [16]: 8 h; Cmax [17]: 40 nM; MRT [18]: 8.5 h
